Reference: the M2OR odorant receptor database

Each molecule was assayed against T1, OR2T34 (Homo sapiens) (UniProt Q8NGX1). Settings: stereoisomer not certain.
T1 sequence (whole entry): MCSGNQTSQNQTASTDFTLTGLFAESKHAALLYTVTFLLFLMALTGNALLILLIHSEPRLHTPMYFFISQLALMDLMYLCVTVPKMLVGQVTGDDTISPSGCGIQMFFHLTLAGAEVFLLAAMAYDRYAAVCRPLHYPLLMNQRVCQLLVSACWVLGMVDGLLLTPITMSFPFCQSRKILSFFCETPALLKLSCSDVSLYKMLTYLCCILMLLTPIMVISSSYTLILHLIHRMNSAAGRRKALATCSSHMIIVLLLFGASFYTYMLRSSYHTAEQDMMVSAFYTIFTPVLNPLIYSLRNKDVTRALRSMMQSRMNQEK
How it was run: (§1)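 Each receptor–molecule pair is labelled responsive or non-responsive (inactive) according to whether the original authors judged the measured signal statistically different from baseline. The data were taken from the main text and supplementary material of published papers and checked for typos and inconsistencies. Assay methods differed by source, with transient luciferase assays in mammalian cell lines being common.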
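Further: active if original authors judged signal statistically different from baseline.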

Row | SMILES | odorant receptor agonist call
1 | OCc1ccccc1 | inactive
2 | CCCCC1CCC(=O)O1 (centres undefined) | inactive
3 | CC(=O)OCc1ccccc1 | inactive
4 | CC(=O)C=CC1=C(C)CCCC1(C)C | inactive

These molecules were tested against T2, OR2T4 (Homo sapiens) (UniProt Q8NH00). Settings: stereoisomer not certain.
T2 sequence (whole entry): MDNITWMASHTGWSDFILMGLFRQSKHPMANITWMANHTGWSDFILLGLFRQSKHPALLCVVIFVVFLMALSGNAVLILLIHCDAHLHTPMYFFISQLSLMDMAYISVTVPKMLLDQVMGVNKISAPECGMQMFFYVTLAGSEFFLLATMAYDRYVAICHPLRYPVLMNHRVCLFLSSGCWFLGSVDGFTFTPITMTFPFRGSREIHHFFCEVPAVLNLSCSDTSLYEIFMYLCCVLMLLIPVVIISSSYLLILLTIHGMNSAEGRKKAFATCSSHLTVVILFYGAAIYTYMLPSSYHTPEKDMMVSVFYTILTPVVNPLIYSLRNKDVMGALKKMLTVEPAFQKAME
How it was run: as §1

Row | SMILES | odorant receptor agonist call
5 | CC(O)C(=O)[O-].[H+] (centres undefined) | inactive
6 | CCCCCCCCCCCCCCCCCC(=O)OCC | inactive
7 | CCCCCCCCCCCCCC(=O)OCC | inactive
8 | CCCCCCCCCC(=O)OC | inactive
9 | CCCCCCCCCCCCCCCCCC(=O)OC | inactive
10 | CC(C=O)Cc1ccc(C(C)(C)C)cc1 (centres undefined) | active
11 | CCCCCCCCCCCC(=O)OCC | inactive
12 | CC(C)(C)c1ccccc1 | inactive
13 | CCCCCCCCCCCC(=O)O | inactive
14 | CCCCC(=O)C(C)=O | inactive
15 | CCCCCCCCCCCCCC(=O)O | inactive
16 | CCCCCCCCO | inactive
17 | CCCC(=O)CC | inactive
18 | CCCCCCCCCCCCCCCCCC(=O)[O-].[H+] | inactive
19 | CCCCCCCCCCCCCCCC(=O)[O-].[H+] | inactive
20 | C=C1CCC2CC1C2(C)C (centres undefined) | inactive

Row | SMILES | odorant receptor agonist call
21 | CC(C)=CCCC(C)=CCCC(C)=CCO | inactive
22 | CCCCCCCCCCCC(=O)OC | inactive
23 | CCC(O)CC | inactive
24 | CC(CC=O)c1ccccc1 (centres undefined) | inactive
25 | CCCCCCCCCCCCCC(=O)OC | inactive
26 | CCCCCCCCCCCCCCCC(=O)OCC | inactive
27 | Cc1cccc(C)c1C | inactive
28 | CCCCCCCCCCCCCCCC(=O)OC | inactive
29 | CCCCCCCCCCCCCCC(=O)O | inactive
30 | Cc1cnc(C)cn1 | inactive
31 | CCCO | inactive
32 | COc1ccc2[nH]cc(CCNC(C)=O)c2c1 | inactive
33 | CCC(=O)O | inactive
34 | CCCCCCCC(=O)OC | inactive
35 | CCCCOCC(C)O (centres undefined) | inactive
36 | CCCCCCCCCCCCO | inactive

What follows are molecules tested against T3, OR2W1 (Homo sapiens) (UniProt Q9Y3N9). Settings: stereoisomer not certain.
T3 sequence (whole entry): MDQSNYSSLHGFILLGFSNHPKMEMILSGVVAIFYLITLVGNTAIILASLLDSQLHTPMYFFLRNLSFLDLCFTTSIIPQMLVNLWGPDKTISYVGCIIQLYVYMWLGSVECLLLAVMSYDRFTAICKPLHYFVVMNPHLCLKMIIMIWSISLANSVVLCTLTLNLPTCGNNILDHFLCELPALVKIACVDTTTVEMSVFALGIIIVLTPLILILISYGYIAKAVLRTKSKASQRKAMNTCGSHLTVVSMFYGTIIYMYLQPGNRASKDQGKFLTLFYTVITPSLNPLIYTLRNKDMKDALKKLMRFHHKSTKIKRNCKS
How it was run: as §1

Row | SMILES | odorant receptor agonist call
37 | OCc1ccccc1 | inactive
38 | CCCCC(=O)C(C)=O | inactive
39 | CCCCCCCCO | active
40 | CCCCC1CCC(=O)O1 (centres undefined) | active
41 | CC(=O)OCc1ccccc1 | active
42 | C=C1CCC2CC1C2(C)C (centres undefined) | inactive
43 | CCC(=O)O | inactive
44 | CC(=O)C=CC1=C(C)CCCC1(C)C | inactive
